How the values were obtained:
[1] = biological target: T1, human serum albumin (HSA) (Homo sapiens, UniProt P02768); assay: ANS fluorescence binding and competition on HSA; settings: for displacement of ANS from HSA: 2.5 μM HSA with 5 or 100 μM ANS
Procedure, shortened: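 Fluorescence competition with 2.5 μM HSA and 5 or 100 μM ANS. The test compound was titrated over a concentration range. Excitation was 360 nm, with emission read at 460 and 480 nm to detect blue shifts. Signals were normalised between ANS alone (minimum) and HSA:ANS (maximum). ANS stoichiometry and affinity on HSA were set beforehand by a Sudlow-type titration.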

[2] = Dynamic light scattering of aggregates/micelles; format: physicochemical; settings: for aggregate size range (DLS intensity profile): 500 μM, 2.5% DMSO; for aggregates detectable by DLS in presence of HSA: with HSA
[3] = biological target: T2, EPAC1CBD (cAMP-binding domain of hEPAC1, residues 149–318) (Homo sapiens, UniProt O95398); assay: NH-HSQC chemical shift titration of EPAC1CBD
T2 sequence (O95398 149-318 isoform O95398-3): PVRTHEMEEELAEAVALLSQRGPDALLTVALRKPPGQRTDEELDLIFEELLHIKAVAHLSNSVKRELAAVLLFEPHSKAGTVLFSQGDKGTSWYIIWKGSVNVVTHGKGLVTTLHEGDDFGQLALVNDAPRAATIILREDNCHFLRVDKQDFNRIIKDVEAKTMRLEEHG
Procedure, shortened: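 100 μM human EPAC1 CBD (residues 149–318) in Tris NMR buffer was titrated with test compound, with or without HSA, and read by 1H-15N HSQC. DMSO was 0.5% per 100 μM compound. Compounded chemical-shift changes from 35 residues were least-squares fitted at 1:1, with ΔCCSmax free or fixed, to give Kd or apparent Kd. Peak intensities were normalised to the compound-free sample and averaged (I/I0).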

[4] = biological target: human serum albumin (HSA) Sudlow sites (Homo sapiens, UniProt P02768); assay: Fluorescence competition with dansylated amino acids; format: binding
Sequence of human serum albumin (HSA) Sudlow sites (P02768 25-609): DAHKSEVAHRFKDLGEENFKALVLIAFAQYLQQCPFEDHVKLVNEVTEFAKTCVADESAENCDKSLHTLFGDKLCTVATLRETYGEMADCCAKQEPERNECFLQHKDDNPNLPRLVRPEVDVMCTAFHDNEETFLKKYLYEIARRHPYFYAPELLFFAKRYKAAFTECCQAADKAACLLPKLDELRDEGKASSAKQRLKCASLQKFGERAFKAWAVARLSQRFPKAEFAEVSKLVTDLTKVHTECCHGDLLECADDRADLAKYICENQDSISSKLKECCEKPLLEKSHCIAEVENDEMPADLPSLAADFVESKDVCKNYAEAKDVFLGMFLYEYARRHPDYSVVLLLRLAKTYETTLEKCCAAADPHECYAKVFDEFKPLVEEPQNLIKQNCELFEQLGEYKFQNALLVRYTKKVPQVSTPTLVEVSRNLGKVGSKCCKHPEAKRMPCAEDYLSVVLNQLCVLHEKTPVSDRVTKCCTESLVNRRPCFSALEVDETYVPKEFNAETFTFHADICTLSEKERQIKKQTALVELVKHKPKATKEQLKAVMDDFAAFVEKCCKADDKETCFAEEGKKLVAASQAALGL
Procedure, shortened: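 Dansylated arginine (Sudlow site 1, 1:1) or dansylated phenylalanine (sites 1 and 2) fluorescence with recombinant fatty-acid-free HSA on a plate reader. Excitation was 370 for both probes, with emission at 460 (DanR) or 480 nm (DanF). Probe affinity and stoichiometry came from direct titration. Competitions used 2.5 μM HSA with 100 μM probe and were least-squares fitted assuming no extra sites.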

[5] = SPR on nonfunctionalized gold nanoparticle sensor; format: physicochemical; settings: for SPR signal relative to DMSO control: 50 μM and 250 μM, 1.25% DMSO
EPAC1CBD [6] = biological target: T3, EPAC1CBD (Homo sapiens, UniProt O95398); assay: Nonspecific interaction with EPAC1CBD by global NH-HSQC intensity losses; format: binding; settings: for type of aggregation-based inhibitor: NMR intensity losses and DLS
T3 sequence (O95398 149-318 isoform O95398-3): T2 sequence (O95398 149-318 isoform O95398-3)

EPAC1CBD [7] = biological target: T3, EPAC1CBD; assay: DLS volume profile of EPAC1CBD in presence of ESIs; format: binding
[8] = biological target: T1, human serum albumin (HSA); assay: 13C-oleic acid displacement assay on HSA; format: binding; settings: 250 μM HSA, 1.5 mM OA
Procedure, shortened: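 Recombinant globulin- and fatty-acid-free HSA at 250 μM in 20 mM NaPO4 pH 7.6, 50 mM NaCl in 99.9% D2O, held 37 °C 30 min. 13C-oleic acid (100 mM stock in DMSO-d6, warmed 50 °C 10 min) added to 1.5 mM final, then 37 °C 2 h. {13C–1H}-HSQC recorded with and without test compound at 298 K; site peaks A–H losing intensity mark displacement.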

[9] = Transmission electron microscopy of aggregates; format: physicochemical; settings: 200 μM
Procedure, shortened: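 Aggregate samples were applied to 400-mesh copper grids freshly coated with continuous amorphous carbon and glow-discharged at 5 mA for 15 s beforehand. Grids were imaged by transmission electron microscopy on a side-mounted cooled 4-megapixel CCD camera.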

T1 sequence (P02768 25-609): as above

Compound | aggregate size range (DLS intensity profile) [2] | type of aggregation-based inhibitor (EPAC1CBD [6]) | displacement of 13C-oleic acid from HSA [8] | aggregate morphology (TEM) [9] | aggregates detectable by DLS in presence of HSA [2] | displacement of ANS from HSA [1] | SPR signal relative to DMSO control [5] | EPAC1CBD NH-HSQC signal/intensity loss (EPAC1CBD [6]) | further results
O=S(=O)(O)c1cccc2cccc(Nc3ccccc3)c12 [ANS, 8-anilinonaphthalene-1-sulfonic acid] | – | – | – | – | – | – | – | – | ANS binding stoichiometry and affinity for HSA ([1]; Scatchard plot): binds up to four sites on HSA with low micromolar affinity
C[C@@H]1CCc2c(cc(Br)c(F)c2Br)N1C=O [CE3F4R] | 90–600 nm | Type A | displace OA at multiple sites | more amorphous morphology | no detectable aggregates in the presence of HSA | unable to displace ANS | no significant change in SPR signal | no more than that caused by DMSO | coaggregate size with TX (DLS) ([2]; TX:CE3F4R 1:2 (0.0075% TX, 200 μM CE3F4R)): around 70 nm; increase of apparent Kd for EPAC1CBD binding caused by HSA ([3]; CE3F4R titration with vs without HSA): 5–10 fold; concentration at which dissociation from EPAC1CBD starts ([3]; presence of HSA): ≥ 750 µM; displacement of dansylated amino acids from HSA ([4]; concentrations below CAC): ineffective at displacing either of the dansylated amino acids from HSA; change of EPAC1CBD DLS volume profile (EPAC1CBD [7]; below or above CAC): does not result in any major change in the volume profile of EPAC1CBD
CN(C)c1cccc2c(S(=O)(=O)N[C@@H](CCCN=C(N)N)C(=O)O)cccc12 [DanR, dansyl-arginine] | – | – | – | – | – | – | – | – | Kd ([4]; read-out: Kd for HSA Sudlow's Site I, fluorescence titration): ~25 µM
CC(C)(C)c1cc(C(=O)/C(C#N)=N/Nc2cccc(Cl)c2)no1 [ESI-09] | 90–600 nm | type B | displace OA at multiple sites | spherical micellar morphology | no detectable aggregates in the presence of HSA | can fully displace even large excesses of ANS at low micromolar concentrations | significant difference for ESI-09 when injected at a concentration that is above its CAC | substantial signal losses for EPAC1CBD peaks | EPAC1CBD chemical shift changes with HSA relative to those without HSA ([3]; 100 μM ESI-09): < 20%; reduction of average chemical shift changes with HSA vs without HSA ([3]; ESI-09 concentration yielding similar intensity losses): ~ 30%; SPR signal with HSA relative to HSA and DMSO control ([5]; 250 μM ESI-09 with 25 μM HSA): no significant SPR signal increase; SPR signal with HSA relative to HSA and DMSO reference ([5]; 500 μM ESI-09 with 25 μM HSA): SPR signal significantly increases; ESI-09 concentration giving similar signal loss in presence of HSA (EPAC1CBD [6]; compared with 100 μM ESI-09 without HSA): around 400 μM; increase of EPAC1CBD HSQC intensities in presence of HSA (EPAC1CBD [6]; most ESI-09 concentrations): 30–40%; increase of EPAC1CBD size profile (DLS) (EPAC1CBD [7]; ESI concentration above CAC): up to 5 nm
Triton X-100 [TX] | – | – | – | – | – | – | – | no significant chemical shift changes or intensity losses | average aggregate/micelle diameter (DLS) ([2]; compound in isolation): about 10 nm
